# In ChEMBL document CHEMBL1157270, “Physalins from Witheringia solanacea as modulators of the NF-kappaB cascade” (J Nat Prod, 2006):
# Calls of active or inactive are those of the source.
# Legend:
# [1] = system: HeLa; experiment: Cytotoxicity against human HeLa cells after 72 hrs by MTT assay; type: functional, cell-based
# Method in brief: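 HeLa cells exposed to compound for 72 h, then incubated 2 h at 37 °C with 0.5 mg/mL MTT. Formazan dissolved in 90% 2-propanol with DMSO. IC50 read from the concentration–response.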
# [2] = system: HeLa; experiment: Inhibition of PMA-induced NF-kappaB activation in human HeLa cells at 16 uM after 7 hrs by IL6/luciferase reporter gene assay; type: cell-based
# Method in brief: (§1)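 HeLa cells stably transfected with an IL-6 promoter–luciferase reporter, stimulated with PMA (50 ng/mL final) for 7 h in the presence of compound. Luminescence given as % of RLU of the PMA-stimulated control, mean of three experiments. Active if ≥30% of positive control. Unstimulated cells served as negative control.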
# [3] = system: HeLa; experiment: Inhibition of PMA-induced NF-kappaB activation in human HeLa cells at 8 uM after 7 hrs by IL6/luciferase reporter gene assay; type: cell-based; method in brief: as §1
# [4] = system: HeLa; experiment: Inhibition of PMA-induced NF-kappaB activation in human HeLa cells at 4 uM after 7 hrs by IL6/luciferase reporter gene assay relative to untreated control; type: cell-based; set-up: scale not given: the % may be the effect or the level left; method in brief: as §1
# [5] = system: HeLa; experiment: Inhibition of PMA-induced NF-kappaB activation in human HeLa cells at 2 uM after 7 hrs by IL6/luciferase reporter gene assay relative to untreated control; type: cell-based; set-up: scale not given: the % may be the effect or the level left; method in brief: as §1
# [6] = system: Jurkat; experiment: Inhibition of TNF-alpha-induced NF-kappaB activation in human Jurkat 5.1 cells preincubated for 30 mins measured after 6 hrs by HIV1-LTR luciferase assay; type: cell-based
# Method in brief: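 5.1 cells preincubated with compound (5, 10, 20 µM) for 30 min, then stimulated with TNF (2 ng/mL) for 6 h. Lysis in Tris phosphate pH 7.8 buffer with Triton X-100. Luciferase read after subtracting lysis-buffer background and normalised to Bradford protein (RLU/µg). Result expressed as fold induction, mean of three experiments.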
# [7] = species: Homo sapiens; experiment: Inhibition of NF-kappaB activation in human HeLa-Tet-On cells assessed as inhibition of doxycyclin-induced HIV1-LTR transactivation at 5 uM after 6 hrs by luciferase reporter gene assay; type: cell-based
# Method in brief: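 HeLa-Tet-On-Luc cells seeded at 5 × 10^5 cells/mL the day before, then stimulated with doxycycline (2 µg/mL) with or without compound for 6 h. Cells washed in PBS and lysed, and luciferase activity measured.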
# [8] = system: Jurkat; experiment: Induction of apoptosis in human Jurkat T cells assessed as sub-G0/G1 fraction at 1 uM after 6 hrs by flow cytometry; type: functional
# Method in brief: (§2)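 Jurkat cells (10^6) grown in RPMI 1640 with 10% heat-inactivated FBS, 2 mM glutamine, penicillin and streptomycin, then treated 6 or 24 h. Cells fixed in 70% ethanol for 24 h at 4 °C, washed in PBS with 4% glucose, treated with RNase A (50 U/mL) and stained with PI (20 µg/mL) for 1 h at room temperature. Subdiploid (sub-G0/G1) percentage measured by flow cytometry.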
# [9] = system: Jurkat; experiment: Induction of apoptosis in human Jurkat T cells assessed as sub-G0/G1 fraction at 10 uM after 6 hrs by flow cytometry; type: functional; method in brief: as §2
# [10] = system: Jurkat; experiment: Induction of apoptosis in human Jurkat T cells assessed as sub-G0/G1 fraction at 20 uM after 6 hrs by flow cytometry; type: functional; method in brief: as §2
# [11] = system: Jurkat; experiment: Induction of apoptosis in human Jurkat T cells assessed as sub-G0/G1 fraction at 1 uM after 24 hrs by flow cytometry; type: functional; method in brief: as §2
# [12] = system: Jurkat; experiment: Induction of apoptosis in human Jurkat T cells assessed as sub-G0/G1 fraction at 10 uM after 24 hrs by flow cytometry; type: functional; method in brief: as §2
# [13] = system: Jurkat; experiment: Induction of apoptosis in human Jurkat T cells assessed as sub-G0/G1 fraction at 20 uM after 24 hrs by flow cytometry; type: functional; method in brief: as §2
# [14] = system: HeLa; experiment: Cytotoxicity against human HeLa cells at 100 uM; type: functional, cell-based
# [15] = system: HeLa; experiment: Cytotoxicity against human HeLa cells after 7 hrs; type: functional, cell-based
# Method in brief: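 HeLa cells stably carrying an IL-6 promoter–luciferase reporter, exposed to compound with PMA (50 ng/mL final) for 7 h. Toxicity judged visually at 40× magnification from changes in cell morphology.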
# [16] = system: HeLa; experiment: Cytotoxicity against human HeLa cells at 100 ug/mL
Structure (SMILES),IC50 [1],Activity [2],Activity [3],Activity [4],Activity [5],Activity [6],Activity [7],Activity [8],Activity [9],Activity [10],Activity [11],Activity [12],Activity [13],Activity [14],Activity [15],Activity [16]
C[C@@]12C[C@H]3OC(=O)[C@@H]1CO[C@]14O[C@]5([C@H]2C1=O)[C@@](O)(CC[C@H]1[C@H]4C[C@H]2O[C@]24CC=CC(=O)[C@]14C)C(=O)O[C@@]35C [PHYSALIN F],2000 nM,Active,Active,7%,20%,Dose-dependent effect,inactive,2.71%,2.07%,1.64%,50.2%,58.2%,64.6%,Toxic,Not toxic,
C[C@@]12C[C@H]3OC(=O)[C@@H]1CO[C@@]14O[C@]5([C@H]2C1=O)[C@@](O)(CC[C@H]1[C@H]4C[C@@H](O)[C@@]2(O)CC=CC(=O)[C@]12C)C(=O)O[C@@]35C,,,,,,,,,,,,,,Not toxic,,
C[C@]12C(=O)C=CCC1=CC[C@@H]1[C@@H]2CC[C@]2(O)C(=O)O[C@@]3(C)[C@H]4C[C@]5(C)[C@@H](CO[C@@]16O[C@@]32[C@H]5C6=O)C(=O)O4 [PHYSALIN B],2000 nM,Active,Active,,,,,1.83%,2.08%,2.08%,6.27%,49.7%,50%,,Not toxic,Toxic
